Measurements gathered from unrelated publications.
Target: Ribosomal protein S6 kinase beta-1 (RPS6KB1, Homo sapiens, UniProt P23443)

SMILES | observed | method | tested at | remaining binding
O=C(Nc1c[nH]nc1C(=O)NC1CCNCC1)c1cc(F)cc(F)c1 | binding | competition with immobilised ligand | 1 µM | 99%
CCCOc1ccc([C@H]2[C@H](C(=O)O)[C@@H](c3ccc4c(c3)OCO4)CN2CC(=O)Nc2c(CC)cccc2CC)cc1 | cell-free assay | competition with immobilised ligand | 1 µM | 76%
N[C@H]1CCN(c2nccc(-c3cnn4ncccc34)n2)C1 | binding |  | 1 µM | 100%
NS(=O)(=O)c1cc(NC(=O)Cc2ccccc2)ccc1Oc1cccc(Cl)c1 | cell-free assay | competition with immobilised ligand | 1 µM | 69%
O=C(c1ccc(Nc2ncc(Cl)c(-c3ccc(Cl)s3)n2)cc1)N1CCC(N2CCCC2)CC1 | binding | competition with immobilised ligand | 1 µM | 21%
Cc1cnn2ncc(-c3ccnc(N(C)C)n3)c2c1 | binding |  | 1 µM | 82%
O=C(O)c1cc(-c2ccc(C3CCNCC3)cc2)c2ccc(-c3ccc(C(F)(F)F)cc3)cc2c1 | cell-free assay | competition with immobilised ligand | 1 µM | 100%
C[C@@H](c1ccc(-n2cnc3c(N)ncnc32)cc1)N1CCc2nn(C)c(Cc3ccccc3)c2C1=O | binding | competition with immobilised ligand | 0.1 µM | 67%
CN(c1nccc(-c2cnn3ncccc23)n1)C1CC1 | binding |  | 1 µM | 100%
CNC(=O)[C@@H]1CC[C@@H](n2c(-c3ccc4cnccc4c3)nc3ccc(C(=O)NCc4cccc(C(N)=O)c4)cc32)C1 | binding | competition with immobilised ligand | 1 µM | 87%
C[C@@H]1CCN(c2nccc(-c3cnn4ncccc34)n2)C1 | binding |  | 1 µM | 87%
O=C(NCCCN1CCOCC1)c1ccc(Nc2nccc(-c3cc4ccccc4s3)n2)cc1 | binding | competition with immobilised ligand | 1 µM | 92%
CC1CCCN1c1nccc(-c2cnn3ncccc23)n1 (centres unmarked) | binding |  | 1 µM | 100%
O=C(NCCCN1CCOCC1)c1ccc(Nc2ncc(Cl)c(-c3ccc(Cl)s3)n2)cc1 | binding | competition with immobilised ligand | 1 µM | 38%
CN(C)C(=O)Cn1cc(-c2nc([C@@](C)(c3ccc(-c4cnc(N)nc4)cc3)C3CC3)no2)cn1 | cell-free assay | competition with immobilised ligand | 1 µM | 83%
COc1ncc2cc3ccccc3nc2c1C#N | cell-free assay | competition with immobilised ligand | 5 µM | 100%
Cc1c(C(=O)O)cc(-c2ccc(C3CCNCC3)cc2)c2ccc(-c3ccc(C(F)(F)F)cc3)cc12 | binding | competition with immobilised ligand | 1 µM | 100%
CN(CCCC(F)(F)F)c1nccc(-c2cnn3ncccc23)n1 | binding |  | 1 µM | 100%
C[C@H](NC(=O)c1cnc2n1[C@](C)(Cc1ccc(C#N)cc1)C(=O)N2c1cc(Cl)c(F)c(Cl)c1)C(=O)NC1(c2ccccn2)CC1 | cell-free assay | competition with immobilised ligand | 1 µM | 100%
COc1cnc(Nc2cccc(S(N)(=O)=O)c2)nc1N1CCN(c2ccccc2)CC1 | binding | competition with immobilised ligand | 1 µM | 94%
